Shown are actives, neighbours in structure and some others; about 12% of the full set was active somewhere.
WT yeast gro inh = growth inhibition of WT strain, primary screen, mitochondrial fusion inhibitor project, WT and mutant strains, chemical genetic | mitochondrial fusion phenotypic screen | inhibition, % at 10 µM | actives 2.1% (n = 190,000) | AID 1362, 2008; in the data active means inhibition above about 58%; tested in S. cerevisiae
RAM network inh = inhibitors of the yeast RAM network, primary screen, dse1pr::URA3 reporter, 5-FOA selection. actives 1.8% (n = 190,000). S. cerevisiae dse1pr::URA3 reporter, 5-FOA growth OD615, 2 d; analog-sensitive cbk1-as2 kinase mutant strain. inhibition, % at 50 µM. AID 868, 2007;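 active means inhibition above a set limit, 3 SD over mean compound inhibition, cut at about 8.4% in these data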;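 further: 0% = DMSO-only wells with no growth and 100% = 10 µM 1-NA-PP1 full growth; inhibition rescues growth on 5-FOA so higher OD means more RAM inhibition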
ABCB1 inh = ABCB1 efflux pump inhibitors, primary screen, cell-based, multiplex, flow cytometry, ABCG2 counter-screen | actives 0.067% (n = 190,000) | CCRF-Adr cells, JC-1 efflux | ATP-dependent translocase ABCB1 (Homo sapiens), P08183 | inhibition, % at 6.6 µM; in the data active means inhibition above about 40%;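 further: 0% = vehicle and 100% = reference inhibitor; higher value means more JC-1 retained so stronger ABCB1 efflux block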
Target sequence (P08183 whole entry, looked up): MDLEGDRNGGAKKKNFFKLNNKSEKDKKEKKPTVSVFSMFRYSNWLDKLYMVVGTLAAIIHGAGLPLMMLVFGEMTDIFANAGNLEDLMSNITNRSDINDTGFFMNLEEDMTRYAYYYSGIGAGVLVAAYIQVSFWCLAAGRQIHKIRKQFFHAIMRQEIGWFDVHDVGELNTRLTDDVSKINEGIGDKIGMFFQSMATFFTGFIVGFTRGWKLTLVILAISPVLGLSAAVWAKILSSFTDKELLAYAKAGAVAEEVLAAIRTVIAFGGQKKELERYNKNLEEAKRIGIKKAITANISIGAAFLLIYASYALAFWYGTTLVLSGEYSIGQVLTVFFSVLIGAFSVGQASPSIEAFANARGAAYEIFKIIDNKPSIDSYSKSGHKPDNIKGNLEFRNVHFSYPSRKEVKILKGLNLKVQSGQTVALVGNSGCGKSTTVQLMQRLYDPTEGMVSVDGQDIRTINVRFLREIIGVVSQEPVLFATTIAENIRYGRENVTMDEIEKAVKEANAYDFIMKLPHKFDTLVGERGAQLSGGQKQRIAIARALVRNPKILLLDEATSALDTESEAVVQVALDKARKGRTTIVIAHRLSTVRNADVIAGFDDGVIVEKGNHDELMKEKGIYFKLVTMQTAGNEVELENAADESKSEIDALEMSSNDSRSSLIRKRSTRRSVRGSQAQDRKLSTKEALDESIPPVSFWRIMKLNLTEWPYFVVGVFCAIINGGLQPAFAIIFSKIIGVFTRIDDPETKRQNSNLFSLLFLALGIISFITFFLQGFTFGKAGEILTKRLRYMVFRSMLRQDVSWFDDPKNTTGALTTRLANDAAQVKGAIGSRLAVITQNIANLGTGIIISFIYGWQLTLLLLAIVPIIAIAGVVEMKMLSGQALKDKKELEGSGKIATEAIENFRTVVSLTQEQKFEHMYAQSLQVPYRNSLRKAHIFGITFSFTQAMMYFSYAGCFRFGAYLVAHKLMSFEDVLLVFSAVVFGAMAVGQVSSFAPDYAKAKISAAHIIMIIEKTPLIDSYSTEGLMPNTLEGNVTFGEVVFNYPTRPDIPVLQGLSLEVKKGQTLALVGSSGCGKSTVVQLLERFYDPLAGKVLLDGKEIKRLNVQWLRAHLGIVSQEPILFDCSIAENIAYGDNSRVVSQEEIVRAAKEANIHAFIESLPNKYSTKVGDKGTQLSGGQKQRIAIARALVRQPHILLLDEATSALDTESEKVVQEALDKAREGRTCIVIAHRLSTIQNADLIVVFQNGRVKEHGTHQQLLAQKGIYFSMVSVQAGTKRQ
L major viab = Leishmania major promastigote growth inhibition, primary screen | AID 1063, 2008 | actives 9% (n = 200,000) | inhibition, % at 10 µM | Leishmania major promastigotes, resazurin fluorescence viability; in the data active means inhibition above about 50%;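 further: promastigotes grown with compound for 44 hours at 28 °C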
ABCG2 block = ABCG2 efflux pump inhibitors, primary screen, multiplex with ABCB1, IgMXP3 cells, flow cytometry; Broad substrate specificity ATP-binding cassette transporter ABCG2 (Homo sapiens), Q9UNQ0; JC-1 efflux; inhibition, % at 6.6 µM; actives 0.1% (n = 190,000); AID 1325, 2008;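 active means inhibition above 80%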;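 further: 0% = DMSO and 100% = nicardipine control wells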
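Test system: IgMXP3 (ABCG2) plus far-red-tagged CCRF-Adr (ABCB1) cells. Reagent: JC-1 dye as substrate. Timing: 10 min exposure at 25 °C with rotation, no wash. Measured by: flow cytometric JC-1 green MFI at 530 nm. Read-out: percent efflux inhibition, scaled nicardipine 100% to DMSO 0%. Control set: nicardipine and DMSO wells.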
* marks the source's active call; other numbers are inactive results; . = not tested or not shown.

SMILES	WT yeast gro inh	RAM network inh	ABCB1 inh	L major viab	ABCG2 block
CCOc1ccc(-n2c(SCc3ccc([N+](=O)[O-])cc3)nnc2-c2ccccc2)cc1	-3.3	4.8	5.9	92.5*	35.3
COc1ccc2c(c1)O/C(=C\c1sccc1C)C2=O	-5.5	7.1	-0.7	3.4	-3.0
OCC1(Cc2cccc(Cl)c2)CCCN(Cc2ccc3cc(F)ccc3n2)C1 (configuration not stated)	25.3	3.2	1.5	55.2*	8.2
CCOC(=O)c1c(CN2CCN(Cc3ccccc3)CC2)n(C)c2cc(Br)c(OC)cc12	94.7*	-0.1	4.2	40.4	10.3
COc1ccccc1/C=C/C(=O)NC(=S)Nc1ccc(S(=O)(=O)N(C)c2ccccc2)cc1	30.4	4.3	0.1	62.2*	0.4
Cc1c(Cl)cccc1NC(=O)C1Cc2ccccc2CN1C(=O)c1ccccc1 (configuration not stated)	4.0	1.4	0.5	3.7	3.8
O=[N+]([O-])c1ccc(Cl)cc1NCCCN1CCOCC1	6.8	2.9	0.1	59.2*	-2.1
O=C(C1=C[C@@H](c2ccc(C(F)(F)F)cc2)C[C@@H](OCc2ccc(CO)cc2)O1)N1CCOCC1	8.1	9.0*	1.1	18.7	0.7
COc1ccc(/C=N/NC(=O)Cc2cc(OC)c(OC)cc2[N+](=O)[O-])cc1	3.2	1.4	-0.1	-1.5	-0.1
Cc1cc(N/N=C/c2ccccc2Br)nc2ccccc12	70.1*	-0.8	-0.1	52.3*	7.6
CCn1cc(C(=O)NCc2ccc3c(c2)OCO3)c(=O)c2cc(F)c(N3CCN(C(=O)c4ccco4)CC3)cc21	21.2	1.1	6.8	27.5	5.5
CCc1ccc(S(=O)(=O)NCCc2csc(-c3ccccc3)n2)s1	-10.8	8.5*	0.4	-1.1	0.9
CCc1c(C)sc(NC(=S)NC(C)C2CCCO2)c1C(=O)OC (configuration not stated)	9.4	2.2	1.0	-1.5	16.3
Cc1c(Br)c([N+](=O)[O-])nn1CC(=O)c1ccccc1	10.1	3.0	0.5	-2.2	6.2
COc1ccc(CCNC(=O)c2ccccc2N(C)S(=O)(=O)c2ccccc2)cc1	-7.6	0.0	1.3	80.3*	5.5
Cc1ccc(CN=c2c([N+](=O)[O-])nn(-c3cccc(Cl)c3)n2O)cc1	60.7*	4.0	1.4	19.9	6.5
O=C(CSCCO)Nc1cccc([N+](=O)[O-])c1	0.8	1.6	.	64.8*	2.3
CCCCCNCC(=O)Nc1cccc(C(=O)Nc2cccc(C(F)(F)F)c2)c1	78.4*	-1.5	3.7	26.9	25.6
Cc1cc(Nc2ccc3c(c2)OCCO3)c2cc(Cl)ccc2n1	-3.7	0.1	-0.3	100.5*	0.7
CCc1ccc(NC(=O)C2C3/C=C\CCCCC32)cc1 (configuration not stated)	-7.8	3.4	0.9	0.9	12.0
Cc1ccc(-n2cc(-c3ccc([N+](=O)[O-])cc3)[nH]c2=S)c(C)c1	-12.6	1.9	-0.1	7.5	-0.1
CCCCC(=O)OCC(=O)Nc1ccc(SC(F)F)cc1	8.3	0.6	1.1	1.2	5.5
COc1cccc(C2CC(c3cccc(OC)c3)n3nc(N)nc3N2)c1 (configuration not stated)	9.4	-0.3	0.3	-10.7	2.6
O=C(COC(=O)C1CC1)Nc1ccc(Oc2ccccc2)cc1	17.5	2.5	0.3	25.7	1.9
Cc1ccc2ncnc(Nc3ccccc3)c2c1	4.5	0.7	0.2	64.7*	2.0
CCNC(=S)/N=C(\N)Nc1nc(C)c2cc(C)ccc2n1	42.2	-1.1	0.9	81.4*	0.6
Cc1cc(Nc2ccccc2)nn1C(=O)c1ccc([N+](=O)[O-])cc1	-6.0	5.5	1.1	-3.1	33.4
CCCCn1c(NCCO)nc2ccccc21	-12.2	0.5	0.2	-4.4	2.7
CCN(CC)S(=O)(=O)c1ccc(OC)c(NC(=S)Nc2cc(C)ccc2C)c1	6.0	2.0	0.9	41.7	6.5
O=C(Nc1ccccc1)c1ccc(-c2ccccc2Cl)o1	27.6	6.5	0.2	-0.6	22.3

Screening data deposited in PubChem BioAssay by several laboratories.
